Source: PubChem BioAssay (several laboratories)
An excerpt weighted towards active compounds, which were near 12% of everything screened.
Lmaj promast: Leishmania major promastigote growth inhibition | 200,000 tested, 9% active | Leishmania major promastigotes, resazurin fluorescence viability | inhibition, % at 10 µM | AID 1063; in the data active means inhibition above about 50%;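 further: promastigotes grown with compound for 44 hours at 28 °C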
WT yeast gro inh: growth inhibition of WT yeast, mitochondrial fusion screen | mitochondrial fusion phenotypic screen, WT strain | inhibition, % at 10 µM | 190,000 tested, 2.1% active | AID 1362; in the data active means inhibition above about 58%; tested in S. cerevisiae
ABCG2 block: inhibitors of human ABCG2 transporter, ABCB1 counter-screen; Q9UNQ0; IgMXP3 cells, JC-1 efflux, flow cytometry; inhibition, % at 6.6 µM; 190,000 tested, 0.1% active; AID 1325;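 active means inhibition above 80%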;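 further: 0% = DMSO and 100% = nicardipine control wells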
Target sequence (Q9UNQ0 whole entry, looked up): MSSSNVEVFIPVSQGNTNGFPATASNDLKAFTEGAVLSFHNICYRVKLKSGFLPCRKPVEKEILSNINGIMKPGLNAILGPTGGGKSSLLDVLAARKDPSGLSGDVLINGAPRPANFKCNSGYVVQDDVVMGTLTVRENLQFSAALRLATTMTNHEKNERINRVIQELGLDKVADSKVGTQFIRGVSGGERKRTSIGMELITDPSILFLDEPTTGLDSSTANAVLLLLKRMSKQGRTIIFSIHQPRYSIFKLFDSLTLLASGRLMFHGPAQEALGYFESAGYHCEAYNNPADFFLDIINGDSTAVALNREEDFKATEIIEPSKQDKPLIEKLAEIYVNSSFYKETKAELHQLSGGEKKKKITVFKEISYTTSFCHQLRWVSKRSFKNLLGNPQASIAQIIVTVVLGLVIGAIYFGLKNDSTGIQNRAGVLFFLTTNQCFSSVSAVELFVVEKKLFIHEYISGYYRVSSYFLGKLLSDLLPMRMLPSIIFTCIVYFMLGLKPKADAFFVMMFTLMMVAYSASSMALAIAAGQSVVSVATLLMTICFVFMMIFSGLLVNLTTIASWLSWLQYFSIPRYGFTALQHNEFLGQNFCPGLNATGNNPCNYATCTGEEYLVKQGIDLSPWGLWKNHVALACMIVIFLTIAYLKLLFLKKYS
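Test system: IgMXP3 (ABCG2) plus far-red-tagged CCRF-Adr (ABCB1) cells. Reagent: JC-1 dye as substrate. Timing: 10 min exposure at 25 °C with rotation, no wash. Measured by: flow cytometric JC-1 green MFI at 530 nm. Read-out: percent efflux inhibition, scaled nicardipine 100% to DMSO 0%. Control set: nicardipine and DMSO wells.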
ABCB1 inh: blocks JC-1 efflux by human ABCB1 transporter. CCRF-Adr cells, flow cytometry. 190,000 tested, 0.067% active. AID 1326. inhibition, % at 6.6 µM; in the data active means inhibition above about 40%;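 further: 0% = vehicle and 100% = reference inhibitor; higher value means more JC-1 retained so stronger ABCB1 efflux block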
RAM inhibit: inhibitors of the yeast RAM network; S. cerevisiae dse1pr::URA3 reporter, 5-FOA growth OD615, 2 d; analog-sensitive cbk1-as2 kinase mutant strain; inhibition, % at 50 µM; 190,000 tested, 1.8% active; AID 868;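 active means inhibition above a set limit, 3 SD over mean compound inhibition, cut at about 8.4% in these data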;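 further: 0% = DMSO-only wells with no growth and 100% = 10 µM 1-NA-PP1 full growth; inhibition rescues growth on 5-FOA so higher OD means more RAM inhibition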
ABCB1 confirm: confirmation of human ABCB1 transporter inhibitors, ABCG2 counter-screen; AID 1451; shares compounds with ABCG2 block; inhibition, % at 6.6 µM; 270 tested, 7% active; CCRF-Adr cells, JC-1 efflux, flow cytometry;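 active means inhibition of pump activity above 50%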;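 further: 0% = DMSO and 100% = nicardipine full pump inhibition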
ABCG2 single pt: inhibits human ABCG2 efflux, confirmed at single point; AID 1453; 270 tested, 6% active; inhibition, % at 6.6 µM; shares compounds with ABCG2 block; IgMXP3 cells, JC-1 efflux, flow cytometry;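 active means inhibition above 50%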;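 further: 0% = DMSO wells and 100% = nicardipine pump inhibitor wells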
IgMXP3 fluor: compound fluoresces at 488/530 nm in IgMXP3 cells | 270 tested, 30% active | fluorescence at 6.6 µM | shares compounds with ABCG2 block | compound autofluorescence 488/530 nm, flow; active compounds read high;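 active means fluorescence in ABCG2-expressing cells above the plate's control-well mean plus 3 SD, cut at about 15 in these data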;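 further: median cell fluorescence with compound minus that of DMSO-treated control cells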
CCRF-Adr fluor: counter-screen for ABCB1 inhibitors: compound fluorescence in CCRF-Adr cells | shares compounds with ABCG2 block | 270 tested, 30% active | compound autofluorescence 488/530 nm, flow cytometry; active compounds read high | fluorescence at 6.6 µM;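 active means fluorescence beyond the plate control mean plus 3 SD, with a fluorescence-to-maximum score over 2, cut at about 25 in these data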
* = called active by the depositor; . = no result given; + = active, no number.

SMILES | Lmaj promast | WT yeast gro inh | ABCG2 block | ABCB1 inh | RAM inhibit | ABCB1 confirm | ABCG2 single pt | IgMXP3 fluor | CCRF-Adr fluor
CC1=NN(c2ccc([N+](=O)[O-])cc2)C(=O)/C1=C\N(C)C | -6 | 65* | 80 | 6 | 4 | 10 | 38 | -0.09 | -0.59
C=CCON/C(CCC)=C1\C(=O)C(C(=O)OC)C(C)(C)CC1=NC (stereo not drawn) | 4 | 0 | 6 | 0 | 4 | . | . | . | .
CCCCCCc1cc2cc(-c3nnc(-c4ccccc4O)o3)c(=O)oc2cc1O | 2 | 0 | 79 | 48* | 2 | 15 | 11 | 116* | 111*
O=C(CSc1nnc(-c2cccnc2)n1Cc1ccco1)N1CCc2ccccc21 | 3 | 3 | 2 | 0 | 3 | . | . | . | .
CC(NC(=O)COC(=O)Cc1ccsc1)C1CC2CCC1C2 (stereo not drawn) | -4 | -8 | 132* | 35 | 3 | 7 | 4 | -2.1 | -4.7
O=C1NC(CCc2ccccc2)C(=O)N1Cc1cccc2ccccc12 (stereo not drawn) | 9 | 11 | 159* | 90* | 6 | 0 | -1 | -0.29 | -2.7
CCOC(=O)c1c(C)n(C)c2ccc(OC(=O)c3ccoc3)cc12 | -3 | 15 | 2 | -3 | 4 | . | . | . | .
COc1ccc(N(C(=O)CNC(=O)c2cccs2)C(C(=O)NCC2CCCO2)c2ccccc2)cc1 (stereo not drawn) | 6 | 11 | 2 | -1 | 4 | . | . | . | .
CCCCCn1c(CN2CCN(Cc3ccccc3)CC2)nc2c1c(=O)n(C)c(=O)n2C | 3 | -9 | 28 | 57* | 0 | 23 | 14 | 0.81 | -2.4
COC(=O)[C@@H]1CC[C@H](C)[C@@H](c2ccc(C)cc2)N1C(=O)c1ccc(/C=N/O[C@@H](C)c2cn([C@H](CO)Cc3ccccc3)nn2)cc1 | 53* | 16 | 44 | 42* | 7 | 34 | 5 | 2.9 | 16
COc1ccc(N2CCN(C(=O)C3CCC(Cn4c(=S)[nH]c5ccccc5c4=O)CC3)CC2)cc1 (stereo not drawn) | 99* | 41 | 34 | 41* | 2 | 34 | 23 | 2.1 | 9.5
O=C(Nc1cccc(Oc2ccc3c(c2)C(=O)NC3=O)c1)c1cccs1 | -3 | -16 | 75 | 1 | 2 | . | . | . | .
Cc1ccc(NC(=O)Nc2ccc3c(c2)nc(C)n3C)cc1C | 1 | 16 | -5 | -3 | -1 | . | . | . | .
O=C(Nc1nc2ccc([N+](=O)[O-])cc2s1)c1c(F)cccc1F | 12 | 8 | 80 | 1 | 4 | 0 | 30 | -3.4 | -5.7
CCCN(CCC)CCOc1cc(C)ccc1C(C)C | -4 | -11 | + | 137* | 0 | 1 | -1 | 13 | 37*
O=C(CSc1nnc(-c2ccccc2)n1C1CCCCC1)N1CCCC1 | -6 | 7 | 6 | 2 | 0 | . | . | . | .
CC(=O)Nc1cccc(C(=O)Nc2cccnc2)c1 | 0 | -6 | 2 | 1 | 2 | . | . | . | .
Nc1cnn(Cc2ccc(F)cc2)c1 | 15 | -10 | 2 | 1 | 0 | . | . | . | .
CCN(CC)c1ccc(/C=C2/C(=O)c3ccc(C(=O)O)cc3C2=O)cc1 | 42 | -3 | + | 140* | 9.9* | -46 | -162 | 251* | 169*
COC(=O)c1sc2cc([N+](=O)[O-])cc(SCC(C)C)c2c1N | -6 | -1 | 154* | 61* | 11* | -2 | 22 | 46* | 112*
O=C(NC(=S)N1CCN(c2ccccn2)CC1)c1ccco1 | -10 | -12 | 1 | 0 | 0 | . | . | . | .
Cc1ccc(N2CCN(S(=O)(=O)c3ccc(F)c(C)c3)CC2)c(C)c1 | 2 | 53 | -2 | 0 | 5 | . | . | . | .
Cc1c(C(=O)Nc2cccc(Cl)c2)c2ccccn2c1CCc1ccncc1 | 75* | 18 | 99* | 66* | 0 | 56* | 42 | -1.5 | -3.7
COc1ccc(NCC(=O)N/N=C/c2cc([N+](=O)[O-])ccc2N2CCCC2)cc1 | 18 | -7 | 0 | 0 | 3 | . | . | . | .
CCN1CCN(CC(O)COc2ccc3c(C)cc(=O)oc3c2)CC1 (stereo not drawn) | 6 | -14 | 0 | 0 | 1 | . | . | . | .
SMILES | Lmaj promast | WT yeast gro inh | ABCG2 block | ABCB1 inh | RAM inhibit | ABCB1 confirm | ABCG2 single pt | IgMXP3 fluor | CCRF-Adr fluor
CCOC(=O)c1c(NC(=O)CSc2ncccn2)sc2c1CCN(Cc1ccccc1)C2 | 99* | 32 | 67 | 48* | 2 | 67* | 20 | 47* | 109*
O=[N+]([O-])c1ccc(OCCN2CCCCCC2)cc1 | 13 | -1 | 81* | 0 | 0 | 0 | 3 | 0.21 | 5.8
Cc1ccc2nc(/C(C#N)=C\c3ccc([N+](=O)[O-])o3)[nH]c2c1 | 100* | 4 | 0 | 61* | -1 | 11 | 24 | 42* | 47*
Cc1oc2c(C)c3oc(=O)c4c(c3cc2c1C)CCCC4 | 23 | 1 | 75 | 2 | 3 | 8 | 18 | 12 | 15
Cn1c(CCCOc2ccc(Cl)cc2Cl)nnc1SCC(=O)Nc1cccc(F)c1 | 1 | 7 | 111* | 3 | 7 | 4 | 16 | -1.7 | -1.2
O=[N+]([O-])c1cccc(Cl)c1NCCNS(=O)(=O)c1ccccc1 | 0 | 20 | 3 | 1 | 2 | . | . | . | .
CCOC(=O)C1CCCN(S(=O)(=O)c2cc(OCC(N)=O)c(C)cc2Cl)C1 (stereo not drawn) | -2 | 1 | 1 | 0 | 0 | . | . | . | .
CC(=O)c1c(C)[nH]c(C(=O)OCC(=O)Nc2cc(Cl)ccc2[N+](=O)[O-])c1C | 7 | 15 | 9 | 6 | 3 | 9 | 34 | 4.5 | 12
COc1ccc(CCNc2cc(N3CCN(C(=O)c4ccc(C)cc4)CC3)ccc2[N+](=O)[O-])cc1OC | 5 | -8 | 22 | 37 | 0 | 26 | 34 | -2 | -0.84
O=c1oc2ccccc2cc1-c1nc2c(s1)CCCC2 | 3 | 8 | 55 | 7 | 2 | 6 | 10 | 12 | 2
COc1ccc(C2C3=C(CCCC3=O)Nc3ccc4ncccc4c32)cc1OC (stereo not drawn) | 75* | -7 | 0 | 63* | 2 | 5 | 16 | 0.96 | 10
O=C1S/C(=C/c2ccc(N3CCOCC3)o2)C(=O)N1Cc1c(F)cccc1Cl | 85* | 0 | 136* | 5 | 4 | -12 | 3 | 248* | 49*
Cc1cc(N)n(-c2ccccc2C)n1 | -4 | -10 | -2 | 0 | 1 | . | . | . | .
CCOC(=O)CSc1nc2cc(S(=O)(=O)Nc3ccccc3OC)ccc2o1 | -4 | 9 | 3 | 0 | 3 | . | . | . | .
